Laboratory results: ChEMBL document CHEMBL4373648, “Anti-biofilm activity of quinazoline derivatives against Mycobacterium smegmatis” (Medchemcomm, 2019)

What was measured:
[1] = tested on: Mycolicibacterium smegmatis; assay: Antibiofilm activity against Mycobacterium smegmatis str. MC2 155 ATCC 700084 after 48 hrs by crystal violet staining based […] assay; type: functional, organism-based; details: MC2 155 ATCC 700084, 48 h
Procedure, shortened: (§1)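 IC50 is the concentration giving 50% inhibition of biofilm formation relative to an untreated control.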

[2] = tested on: Mycolicibacterium smegmatis; assay: Toxicity against Mycobacterium smegmatis str. MC2 155 ATCC 700084 at 60 uM assessed as planktonic growth inhibition incubated for 4 to 48 hrs followed by replating on 7H10 plates and measured after 48 hrs by time kill curve assay; type: organism-based; details: in vivo
Procedure, shortened: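 Planktonic growth curves of bacteria grown with compound at 60 μM were compared with curves from untreated cultures.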

[3] = Hemolytic activity in sheep RBC at 500 uM incubated for 1 hr under shaking condition by UV-spectrophotometry relative to 1% Triton-X; type: ADME, cell-based, Ovis aries, Erythrocyte; details: sheep red blood cells (erythrocytes), read-out: Activity
Procedure, shortened: (§2)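 Red blood cells were exposed to compound, and hemolysis was expressed as percent lysis relative to 1% Triton-X. The assay served as an antibiotic toxicity screen, and 500 μM was the highest concentration tested.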

[4] = Hemolytic activity in sheep RBC at 200 uM incubated for 1 hr under shaking condition by UV-spectrophotometry relative to 1% Triton-X; type: ADME, cell-based, Ovis aries, Erythrocyte; details: sheep red blood cells (erythrocytes), read-out: Activity; procedure, shortened: as §2
[5] = Hemolytic index, ratio of compound concentration causing hemolysis in sheep RBC to IC50 for antibiofilm activity against Mycobacterium smegmatis str. MC2 155 ATCC 700084
Procedure, shortened: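 Red blood cells were exposed to compound at up to 500 μM, including 200 μM. Lysis was quantified relative to 1% Triton-X. The index was calculated as the hemolysis-causing concentration divided by the biofilm-inhibition IC50.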

[6] = tested on: Mycolicibacterium smegmatis; assay: Antibiofilm activity against Mycobacterium smegmatis str. MC2 155 ATCC 700084 after 48 hrs by crystal violet staining based spectrophotometric assay; type: functional, organism-based; details: MC2 155 ATCC 700084, 48 h; procedure, shortened: as §1

SMILES | IC50 [1] | further results
CCS(=O)(=O)Nc1ccc2nc(N)ncc2c1 | 34 µM | 
CCCCS(=O)(=O)Nc1ccc2nc(N)ncc2c1 | 60 µM | 
Nc1ncc2cc(NC(=O)c3cc(Cl)cc(Cl)c3)ccc2n1 | 42 µM | 
CCCS(=O)(=O)Nc1ccc2nc(N)ncc2c1 | 36 µM | 
CS(=O)(=O)Nc1ccc2nc(N)ncc2c1 | > 100 µM | 
Nc1ncc2cc(NC(=O)c3ccc(F)cc3)ccc2n1 | > 200 µM | 
CCCC(=O)Nc1ccc2nc(N)ncc2c1 | 37 µM | 
Cc1ccc(C(=O)Nc2ccc3nc(N)ncc3c2)cc1 | 19 µM | 
Cl.Nc1ncc2cc(NC(=O)c3ccc(Cl)cc3)ccc2n1 | 15 µM | Activity [2]: Non-Toxic; hemolysis at 1 h, 500 µM [3]: 24%; hemolysis at 1 h, 200 µM [4]: 4%; HI [5]: > 33
CCc1ccc(C(=O)Nc2ccc3nc(N)ncc3c2)cc1 | 18 µM | 
CCCCCCC(=O)Nc1ccc2nc(N)ncc2c1 | 49 µM | 
Nc1ncc2cc(NC(=O)c3cc(F)cc(F)c3)ccc2n1 | 46 µM | 
CCCCC(=O)Nc1ccc2nc(N)ncc2c1 | 26 µM | 
Nc1ncc2cc(NC(=O)CCl)ccc2n1 | 43 µM | 
Nc1ncc2cc(NC(=O)C(Cl)(Cl)Cl)ccc2n1 | 50 µM | 
CCCCc1ccc(C(=O)Nc2ccc3nc(N)ncc3c2)cc1 | 39 µM | 

SMILES | IC50 [1] | further results
CCCCCCCc1ccc(C(=O)Nc2ccc3nc(N)ncc3c2)cc1 | > 100 µM | hemolysis at 1 h, 500 µM [3]: 57%; hemolysis at 1 h, 200 µM [4]: 31%
CCCCCc1ccc(C(=O)Nc2ccc3nc(N)ncc3c2)cc1 | 39 µM | 
Nc1ncc2cc(NS(=O)(=O)c3cccs3)ccc2n1 | > 100 µM | 
CCCCCCc1ccc(C(=O)Nc2ccc3nc(N)ncc3c2)cc1 | 65 µM | 
CCCCCCC(CCCCCC)NC(=O)CCCc1c[nH]c(N)n1 |  | IC50 [6]: 5.3 µM
CCCCCCCCC(=O)Nc1ccc2nc(N)ncc2c1 | > 100 µM | 
CCCCCC(=O)Nc1ccc2nc(N)ncc2c1 | 23 µM | 
Nc1ncc2cc(NC(=O)c3ccc(Br)cc3)ccc2n1 | 44 µM | 
Nc1ncc2cc(NC(=O)c3ccccc3)ccc2n1 | 34 µM | 
CCCCCCCC(=O)Nc1ccc2nc(N)ncc2c1 | > 100 µM | 
CC(=O)Nc1ccc2nc(N)ncc2c1 | 54 µM | 
CCCCCCS(=O)(=O)Nc1ccc2nc(N)ncc2c1 | > 100 µM | 
Nc1ncc2cc(NC(=O)c3ccc(I)cc3)ccc2n1 | > 200 µM | 
CCCc1ccc(C(=O)Nc2ccc3nc(N)ncc3c2)cc1.Cl | 16 µM | Activity [2]: Non-Toxic; hemolysis at 1 h, 500 µM [3]: 25%; hemolysis at 1 h, 200 µM [4]: 14%; HI [5]: > 33
CCC(=O)Nc1ccc2nc(N)ncc2c1 | 42 µM | 
